# High-throughput results as filed in PubChem BioAssay.
# Sampled rows, rich in hits. Any-hit rate of the full collection: about 5.1%.
# STAT1 activator = STAT1 signaling activators, primary screen, cell-based, HTS, luciferase reporter; NIH 3T3 STAT1-luciferase reporter, IFN-gamma, luminescence; 100% = IFN-gamma alone, no compound; activation (% of control), % at 5.5 µM; hit rate 2.6% among 200,000;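 active means activation above the screen-wide mean activation plus 3 SD, cut at about 130% in these data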
# STAT3 activator = IL-6 driven STAT3 reporter potentiators, primary screen, U3A cells, luciferase, luminescence, MLSCN library | IL-6 STAT3-luciferase reporter; 100% = signal with IL-6 EC80 alone | activation (% of control), % at 5.6 µM | hit rate 0.91% among 190,000 | AID 871, 2007;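 active means activation above the screen-wide mean of compound activation plus 3 SD, cut at about 130% in these data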
#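 Material: STAT3-luciferase reporter U3A cells. Controls: IL-6-treated wells, 100% activation. Read-out: % activation versus median of IL-6-stimulated wells. Probe or stimulus: IL-6 stimulus at 33 ng/mL final. Timing: compound 1 h, then IL-6 6 h at 37 °C. Signal: reporter luminescence signal.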
# NF-kB expr up = activators of NF-kB expression in neurons, primary screen, cell-based, HTS | human neuronal cells, NF-kB reporter expression; hits give high values | fold change at 12.5 µM | hit rate 1.6% among 190,000 | AID 1239, 2008; in the data active means fold change above about 3.3
# APP 5'UTR act = activators of APP 5'UTR luciferase reporter, primary screen, SH-SY5Y cells. SH-SY5Y APP 5'UTR luciferase reporter, luminescence; zero percent = DMSO vehicle wells. activation, % at 2 µM. hit rate 1% among 190,000. AID 1276, 2008;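 active means activation above a set limit, based on mean plus 3 SD of controls, cut at about 140% in these data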
# STAT3 blocker = IL-6 driven STAT3 reporter inhibitors, primary screen, U3A cells, luciferase, luminescence, MLSCN library | hit rate 0.89% among 190,000 | inhibition, % at 5.5 µM | IL-6 STAT3-luciferase reporter; host cell line lacks STAT1 | AID 862, 2007;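 active means inhibition above the mean inhibition across all screened compounds plus 3 SD, cut at about 44% in these data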
# STAT1 inh = STAT1 signaling inhibitors, primary screen, cell-based, HTS, luciferase reporter; NIH 3T3 STAT1-luciferase reporter, IFN-gamma, luminescence; hit rate 0.35% among 200,000; inhibition, % at 5.5 µM;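 active means inhibition above a set limit, the mean inhibition across all tested compounds plus 3 SD, cut at about 34% in these data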
# Hits are given with their value; - = inactive; . = no result shown.
SMILES,STAT1 activator,STAT3 activator,NF-kB expr up,APP 5'UTR act,STAT3 blocker,STAT1 inh
COc1cc(CC(=O)OCC(=O)NCC(C)C)cc(OC)c1OC,-,-,-,-,-,-
CN(C)S(=O)(=O)c1ccc(C(=O)OCC(=O)Nc2sc3c(c2C#N)CCCCC3)cc1,-,-,-,-,-,-
CC(C)(C)NC(=O)C(=O)N/N=C/c1ccc(Br)cc1,-,-,-,-,-,-
Cc1cccc(/C(N)=N/OC(=O)c2ccc(F)cc2)c1,140,-,-,-,-,-
CCNC(=O)CSc1nnc(-c2cccs2)o1,-,-,-,-,-,-
Cc1cccc(-n2cc(-c3ccc([N+](=O)[O-])cc3)[nH]c2=S)c1,-,-,-,-,-,-
CCn1cc(C(=O)OCC(=O)c2cc(C)n(-c3ccccc3F)c2C)c(=O)c2ccc(C)nc21,-,-,-,-,-,-
CCOC(=O)c1cccc(NC(=O)/C(=C\c2ccccc2)NC(=O)c2ccccc2Cl)c1,-,-,-,-,-,-
COc1ccc(C(C)=O)cc1COC(=O)c1cccnc1SC,-,-,3.9,-,-,-
Cc1cccc(/C(N)=N/OC(=O)N2CCOCC2)c1,-,-,-,-,-,-
CC(C)(C)c1ccc(OCC(O)CSc2ncn[nH]2)cc1 (centres undefined),134,-,-,-,-,-
COc1cccc(NC(=S)N/N=C2\CC3CCC2(C)C3(C)C)c1 (centres undefined),129,-,-,-,-,-
Cc1cc2nn(-c3ccccc3)nc2cc1NC(=O)c1cccs1,143,-,-,-,-,-
CCOc1ccc2nc(SCC(=O)N(C)C3CCS(=O)(=O)C3)[nH]c2c1 (centres undefined),-,-,-,-,-,-
CCOC(=O)c1c(NC(=O)CSc2ccccc2C(=O)O)sc(C)c1C,-,-,-,-,-,-
Cc1c(Cc2ccccc2)sc(NC(=O)Cc2ccccc2)c1C(N)=O,-,-,.,-,-,-
COc1ccc(-c2cn3c(n2)CCC3)cc1,128.8,-,-,-,-,-
Cc1ccc(N=Nc2[nH]c3ccccc3c2O)cc1,130,171,-,-,-,-
CNC(=O)/C(C#N)=C/c1ccc(-c2ccccc2[N+](=O)[O-])o1,-,-,-,-,-,-
O=C(Nc1ccccn1)C1CCN(S(=O)(=O)c2cccc3nonc23)CC1,-,-,-,-,-,-
Cc1cc(C)n2nc(-c3ccsc3-n3c(C)ccc3C)cc2n1,-,-,-,-,-,-
CC1(C)Oc2ccc(NC(=O)c3ccco3)cc2O1,129,-,-,-,-,-
CCCC1(C(=O)OC)NC(c2cccc(F)c2)C2C(=O)N(CC)C(=O)C21 (centres undefined),-,-,-,-,-,-
Cn1c(SCc2ccccc2F)nc2cccnc21,137,-,3.4,141,-,-
Cc1cccc(/C(N)=N/OC(=O)c2cccs2)c1,140,-,6,237,-,-
SMILES,STAT1 activator,STAT3 activator,NF-kB expr up,APP 5'UTR act,STAT3 blocker,STAT1 inh
CCc1ccc(NC(=O)Nc2cccc(OC)c2)cc1,146,-,-,161,-,-
Cc1ccc(-c2cc(N)n(Cc3ccc(Cl)cc3)n2)cc1,-,-,-,-,46,-
C=CCOc1ccccc1CNc1cccc(F)c1,-,-,-,-,-,-
N#Cc1ccccc1NC(=O)CNc1ccccc1N1CCCCC1,-,135,-,-,-,-
CC1(C)CC(=O)C2=C(C1)Nc1ncnn1C2c1cccs1 (centres undefined),-,-,-,-,-,-
O=C(Nc1cccc(S(=O)(=O)Nc2ccc(Cl)cc2)c1)c1cc2c(s1)CCCC2,-,-,-,-,-,-
COCCN1C(=O)C(=O)/C(=C(/O)c2cccc(OC)c2)C1c1ccncc1 (centres undefined),-,-,-,-,-,-
COc1ccc(C(=O)Nc2cc([N+](=O)[O-])ccc2N2CCN(C)CC2)cc1,-,-,-,-,-,-
CCOC(=O)c1cccc(NC(=O)CN(C)S(=O)(=O)c2cnc[nH]2)c1,-,-,-,-,-,-
CS(=O)(=O)N1CCN(c2ccccc2NC(=O)CSc2nnc(-c3ccco3)o2)CC1,-,-,-,-,-,-
O=C(NC(=S)Nc1nc2ccccc2s1)c1ccco1,130,146,-,143,-,-
COc1ccc(CCNC(=O)COC(=O)Cc2cccc3ccccc23)cc1,-,-,-,-,-,-
COc1ccc(N=Nc2[nH]c3ccc(C)cc3c2O)cc1,-,-,-,-,-,-
COc1ccc(/C=N/N(C(C)=O)c2nc(-c3ccc(C)cc3)cs2)cc1,-,-,-,-,-,-
O=C(COc1ccc(Cl)cc1)Nc1ccc(Cl)cn1,-,-,-,-,-,-
N#C/C(=N\Nc1ccccc1[N+](=O)[O-])C(=N)N1CCCCC1,136,-,5.6,176,-,-
O=[N+]([O-])c1cccc(-c2nc(-c3ccncc3)no2)c1,-,-,-,-,-,-
Cc1ccc(C(=O)N/C(=C/c2ccco2)C(=O)NCCCn2ccnc2)cc1,-,-,-,-,-,-
Cc1cccc(/C=N/Nc2nncc3ccccc23)c1,-,-,-,208,84,52
CN1CCN(Cc2cc(Cl)c3cccnc3c2OC(=O)c2cccs2)CC1,-,-,13,-,-,-
Cc1cc(C)c2c(c1)cc(C)c1nnc(SCC(=O)N3CCCc4ccccc43)n12,-,-,-,-,-,-
CN=C1S/C(=C\c2ccc(N3CCOCC3)cc2C)C(=O)N1C,-,-,-,-,-,-
O=C1COc2ccc(C(=O)/C=C/c3ccccc3)cc2N1,-,-,3.3,-,-,-
Cc1ccc(OCC(=O)Nc2ccc(F)cc2)c([N+](=O)[O-])n1,142.2,-,-,-,-,-
CNC(=O)c1cc2c(s1)-c1ccccc1CC2,144,-,-,-,-,-
SMILES,STAT1 activator,STAT3 activator,NF-kB expr up,APP 5'UTR act,STAT3 blocker,STAT1 inh
CCc1ccc(NC(=O)C(=O)NCc2ccccn2)cc1,132,-,-,-,-,-
O=C(COC(=O)Cc1c[nH]c2ccccc12)Nc1cccc2ccccc12,-,-,-,-,-,-
CC(=O)Nc1ccc(C2Nc3ccccc3C(=O)N2C2CCCCC2)cc1 (centres undefined),-,-,3.4,-,-,-
Cc1ccc(-c2cn3c(n2)CCCC3)cc1,-,-,-,-,-,-
O=C(Nc1ccc(Br)cn1)c1ccc2nccnc2c1,149,-,.,-,-,-
Brc1ccccc1C1CC(c2ccccc2)=Nc2ccccc2N1 (centres undefined),135,-,-,149,-,-
